Test results published in ChEMBL document CHEMBL3425458, “Design, synthesis and antitumor activity of triterpenoid pyrazine derivatives from 23-hydroxybetulinic acid” (Eur J Med Chem, 2015).

What was measured:
B16 [1] = test: Cell cycle arrest in mouse B16 cells assessed as accumulation of cells at G1 phase at 5 uM after 72 hrs by propidium iodide staining based flow cytometry (reference value: 24.06%); assay type: functional
B16 [2] = test: Antiproliferative activity against mouse B16 cells assessed as growth inhibition after 72 hrs by MTT assay; assay type: functional, cell-based; details: B16, 72 h
How it was run: (§1)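 IC50 is the concentration inhibiting 50% cell growth. Values are mean ± S.D. from three different experiments, each performed in triplicate.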

B16 [3] = test: In vivo antitumor activity against mouse B16 cells xenografted in mouse assessed as tumor growth inhibitory ratio at 30 mg/kg, ip administered after 7 days of tumor transplantation measured at 25th day after tumor inoculation; assay type: functional; details: 168 h, route intraperitoneal
B16 [4] = test: Induction of apoptosis in mouse B16 cells assessed as necrotic cells at 5 uM after 72 hrs by Annexin V-FITC/propidium iodide staining-based flow cytometry (reference value: […]); assay type: functional
How it was run: (§2)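 B16 cells were treated with vehicle or 1.25, 2.5 or 5 µM for 72 h. Annexin V/PI staining was read by flow cytometry. Values are mean ± SE of at least three independent experiments.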

B16 [5] = test: Induction of apoptosis in mouse B16 cells assessed as early apoptotic cells at 5 uM after 72 hrs by Annexin V-FITC/propidium iodide staining-based flow cytometry (reference value: 2.15%); assay type: functional; how it was run: as §2
[6] = Antiproliferative activity against human Bel7402 cells assessed as growth inhibition after 72 hrs by MTT assay; assay type: functional, cell-based; details: Bel-7402, 72 h; how it was run: as §1
H22 = test: In vivo antitumor activity […] cells xenografted in mouse assessed as tumor growth inhibitory ratio at 30 mg/kg, ip administered after 7 days of tumor transplantation measured at 25th day after tumor inoculation; assay type: functional; details: 168 h, route intraperitoneal
How it was run: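 Mice bearing H22 liver cancer, 10 per group. Test article at 30 mg/kg ip. Vehicle 0.5 mL/mouse iv. Cyclophosphamide 30 mg/kg iv as positive control. Tumor weight recorded to give tumor inhibitory ratio.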

B16 [7] = test: Induction of apoptosis in mouse B16 cells assessed as early apoptotic cells at 1.25 uM after 72 hrs by Annexin V-FITC/propidium iodide staining-based flow cytometry (reference value: 2.15%); assay type: functional; how it was run: as §2
Mus musculus [8] = test: Toxicity against mouse xenografted […] cells assessed as body weight at 30 mg/kg, ip administered after 7 days of tumor transplantation (reference value: 18.1 to 18.6 gms); assay type: organism-based; parameters: dose 30 mg/kg, route intraperitoneal; details: in vivo, 168 h
How it was run: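 H22 liver cancer-bearing mice, 10 per group at start and end. Test article given ip at 30 mg/kg, with a vehicle group (0.5 mL/mouse, iv). Body weight was recorded at start and at end, alongside tumor weight.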

B16 [9] = test: Cell cycle arrest in mouse B16 cells assessed as accumulation of cells at G2 phase at 1.25 uM after 72 hrs by propidium iodide staining based flow cytometry (reference value: 16.73%); assay type: functional
B16 [10] = test: Induction of apoptosis in mouse B16 cells assessed as early apoptotic cells at 2.5 uM after 72 hrs by Annexin V-FITC/propidium iodide staining-based flow cytometry (reference value: 2.15%); assay type: functional; how it was run: as §2
Mus musculus [11] = test: Toxicity against mouse xenografted with mouse B16 cells assessed as body weight at 30 mg/kg, ip administered after 7 days of tumor transplantation (reference value: 18.2 to 18.3 gms); assay type: organism-based; parameters: dose 30 mg/kg, route intraperitoneal; details: in vivo, 168 h
B16 [12] = test: Cell cycle arrest in mouse B16 cells assessed as accumulation of cells at G2 phase at 2.5 uM after 72 hrs by propidium iodide staining based flow cytometry (reference value: 16.73%); assay type: functional
B16 [13] = test: Induction of apoptosis in mouse B16 cells assessed as necrotic cells at 2.5 uM after 72 hrs by Annexin V-FITC/propidium iodide staining-based flow cytometry (reference value: […]); assay type: functional; how it was run: as §2
B16 [14] = test: Induction of apoptosis in mouse B16 cells assessed as late apoptotic cells at 5 uM after 72 hrs by Annexin V-FITC/propidium iodide staining-based flow cytometry (reference value: 3.51%); assay type: functional; how it was run: as §2
HeLa [15] = test: Selectivity index, ratio of IC50 for human HL7702 cells to IC50 for human HeLa cells by MTT assay
How it was run: (§3)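 MTT assay on normal human hepatocyte line HL-7702, with 72 h treatment. Selectivity index is the IC50 in HL-7702 divided by the IC50 in each cancer cell line.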

B16 [16] = test: Induction of apoptosis in mouse B16 cells assessed as viable cells at 2.5 uM after 72 hrs by Annexin V-FITC/propidium iodide staining-based flow cytometry (reference value: […]); assay type: functional; details: B16, 72 h, read-out: Activity
B16 [17] = test: Cell cycle arrest in mouse B16 cells assessed as accumulation of cells at G1 phase at 1.25 uM after 72 hrs by propidium iodide staining based flow cytometry (reference value: 24.06%); assay type: functional
B16 [18] = test: Cell cycle arrest in mouse B16 cells assessed as accumulation of cells at G2/G1 phase at 2.5 uM after 72 hrs by propidium iodide staining based flow cytometry (reference value: 1.83%); assay type: functional
B16 [19] = test: Induction of apoptosis in mouse B16 cells assessed as late apoptotic cells at 1.25 uM after 72 hrs by Annexin V-FITC/propidium iodide staining-based flow cytometry (reference value: 3.51%); assay type: functional; how it was run: as §2
[20] = Antiproliferative activity against human SF763 cells assessed as growth inhibition after 72 hrs by MTT assay; assay type: functional, cell-based; details: SF763, 72 h
How it was run: (§4)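 Values are mean ± S.D. from three different experiments, each performed in triplicate.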

B16 [21] = test: Cell cycle arrest in mouse B16 cells assessed as accumulation of cells at S phase at 1.25 uM after 72 hrs by propidium iodide staining based flow cytometry (reference value: 59.21%); assay type: functional
[22] = Selectivity index, ratio of IC50 for human HL7702 cells to IC50 for human HL60 cells by MTT assay; how it was run: as §3
B16 [23] = test: Induction of apoptosis in mouse B16 cells assessed as necrotic cells at 1.25 uM after 72 hrs by Annexin V-FITC/propidium iodide staining-based flow cytometry (reference value: […]); assay type: functional; how it was run: as §2
B16 [24] = test: Induction of apoptosis in mouse B16 cells assessed as late apoptotic cells at 2.5 uM after 72 hrs by Annexin V-FITC/propidium iodide staining-based flow cytometry (reference value: 3.51%); assay type: functional; how it was run: as §2
B16 [25] = test: Induction of apoptosis in mouse B16 cells assessed as viable cells at 1.25 uM after 72 hrs by Annexin V-FITC/propidium iodide staining-based flow cytometry (reference value: […]); assay type: functional; details: B16, 72 h, read-out: Activity
[26] = Selectivity index, ratio of IC50 for human HL7702 cells to IC50 for human SF763 cells by MTT assay; how it was run: as §3
B16 [27] = test: Cell cycle arrest in mouse B16 cells assessed as accumulation of cells at G1 phase at 2.5 uM after 72 hrs by propidium iodide staining based flow cytometry (reference value: 24.06%); assay type: functional
HeLa [28] = test: Antiproliferative activity against human HeLa cells assessed as growth inhibition after 72 hrs by MTT assay; assay type: functional, cell-based; how it was run: as §1
B16 [29] = test: Induction of apoptosis in mouse B16 cells assessed as viable cells at 5 uM after 72 hrs by Annexin V-FITC/propidium iodide staining-based flow cytometry (reference value: […]); assay type: functional; details: B16, 72 h, read-out: Activity
B16 [30] = test: Selectivity index, ratio of IC50 for human HL7702 cells to IC50 for mouse B16 cells by MTT assay; how it was run: as §3
B16 [31] = test: Cell cycle arrest in mouse B16 cells assessed as accumulation of cells at G2/G1 phase at 5 uM after 72 hrs by propidium iodide staining based flow cytometry (reference value: 1.83%); assay type: functional
B16 [32] = test: Cell cycle arrest in mouse B16 cells assessed as accumulation of cells at S phase at 5 uM after 72 hrs by propidium iodide staining based flow cytometry (reference value: 59.21%); assay type: functional
B16 [33] = test: Cell cycle arrest in mouse B16 cells assessed as accumulation of cells at S phase at 2.5 uM after 72 hrs by propidium iodide staining based flow cytometry (reference value: 59.21%); assay type: functional
[34] = Antiproliferative activity against human HL7702 cells assessed as growth inhibition after 72 hrs by MTT assay; assay type: cell-based; details: L02, 72 h; how it was run: as §3
B16 [35] = test: Cell cycle arrest in mouse B16 cells assessed as accumulation of cells at G2 phase at 5 uM after 72 hrs by propidium iodide staining based flow cytometry (reference value: 16.73%); assay type: functional
Bel-7402 = test: Selectivity index, ratio of IC50 for human HL7702 cells to IC50 for human BEL7402 cells by MTT assay; how it was run: as §3
[36] = Antiproliferative activity against human HL60 cells assessed as growth inhibition after 72 hrs by MTT assay; assay type: functional, cell-based; details: HL-60, 72 h; how it was run: as §4
B16 [37] = test: Cell cycle arrest in mouse B16 cells assessed as accumulation of cells at G2/G1 phase at 1.25 uM after 72 hrs by propidium iodide staining based flow cytometry (reference value: 1.83%); assay type: functional

C=C(C)[C@@H]1CC[C@]2(C(=O)N3CCOCC3)CC[C@]3(C)[C@H](CC[C@@H]4[C@@]5(C)Cc6nccnc6[C@@](C)(COC(C)=O)[C@@H]5CC[C@]43C)[C@@H]12
Activity (B16 [1]): 33.46%
IC50 (B16 [2]): 4.42 µM
inhibition in vivo at 30 mg/kg (B16 [3]): 62.7%
Activity (B16 [4]): 1.96%
Activity (B16 [5]): 45.34%
IC50 [6]: 7.03 µM
inhibition in vivo at 30 mg/kg (H22): 55.6%
Activity (B16 [7]): 11.33%
Activity (Mus musculus [8]): 25.9 g
Activity (B16 [9]): 9.18%
Activity (B16 [10]): 20.14%
Activity (Mus musculus [11]): 25.9 g
Activity (B16 [12]): 6.54%
Activity (B16 [13]): 0.52%
Activity (B16 [14]): 12.1%
Ratio IC50 (HeLa [15]): 14.7
viability at 2.5 µM (B16 [16]): 67.8%
Activity (B16 [17]): 29.67%
Activity (B16 [18]): 1.85%
Activity (B16 [19]): 5.18%
IC50 [20]: 3.53 µM
Activity (B16 [21]): 61.15%
Ratio IC50 [22]: 11
Activity (B16 [23]): 0.86%
Activity (B16 [24]): 11.48%
viability at 1.25 µM (B16 [25]): 82.6%
Ratio IC50 [26]: 21.4
Activity (B16 [27]): 34.67%
IC50 (HeLa [28]): 5.13 µM
viability at 5 µM (B16 [29]): 40.6%
Ratio IC50 (B16 [30]): 17.1
Activity (B16 [31]): 1.85%
Activity (B16 [32]): 63.27%
Activity (B16 [33]): 58.79%
IC50 [34]: 75.4 µM
Activity (B16 [35]): 3.27%
Ratio IC50 (Bel-7402): 11
IC50 [36]: 7.11 µM
Activity (B16 [37]): 1.82%
